Shown are actives, neighbours in structure and some others; about 2.4% of the full set was active somewhere.
HNF4A DNA FP: change in binding of human HNF4A to DNA, primary screen, biochemical, fluorescence polarization, FITC-DNA | Hepatocyte nuclear factor 4-alpha (Homo sapiens), P41235 | 1 h | activity change, % at 10 µM | actives 0.3% (n = 360,000); in the data active = activity change above about 30%, passing the limit was not always enough
Target sequence (P41235 whole entry, looked up): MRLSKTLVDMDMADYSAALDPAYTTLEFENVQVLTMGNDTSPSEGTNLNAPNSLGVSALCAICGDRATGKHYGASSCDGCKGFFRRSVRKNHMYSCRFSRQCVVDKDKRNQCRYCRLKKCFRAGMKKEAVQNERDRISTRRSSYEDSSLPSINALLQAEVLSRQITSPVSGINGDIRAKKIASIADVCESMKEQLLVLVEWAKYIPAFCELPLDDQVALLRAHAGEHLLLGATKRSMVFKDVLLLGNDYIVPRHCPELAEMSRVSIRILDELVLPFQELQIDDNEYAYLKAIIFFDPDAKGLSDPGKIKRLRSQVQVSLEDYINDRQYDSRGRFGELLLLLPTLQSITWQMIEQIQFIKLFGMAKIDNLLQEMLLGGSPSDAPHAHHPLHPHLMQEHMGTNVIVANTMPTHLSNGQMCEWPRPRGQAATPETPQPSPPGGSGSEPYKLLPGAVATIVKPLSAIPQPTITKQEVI
CSN deneddyl inh: inhibitors of CSN-mediated cullin deneddylation, primary screen, biochemical, fluorescence polarization, uHTS; Purified CSN, SCF-Nedd8-OG deneddylation; inhibition, % at 12.5 µM; actives 0.38% (n = 360,000); COP9 signalosome complex subunit 5 (Homo sapiens), Q92905;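 active = pattern-corrected inhibition above about 35%, with an unprinted fluorescence ratio check between 0.5 and 1.5, limit read from the data, passing the limit was not always enough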;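 also: 0% = enzyme with substrate and 100% = substrate without enzyme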
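Assay system: purified human Csn5 enzyme expressed in HEK293T cells; Input: 0.24 nM Csn5 enzyme, final concentration; Reagent: 10 nM SCFSkp2-Nedd8OG; Compound dosing: 12.5 µM single point; Times: reaction 90 min, room temperature; Technique: fluorescence polarization readout.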
Neddylation inh: inhibitors of cullin neddylation, primary screen, biochemical, TR-FRET, uHTS, NAE and Ubc12. NEDD8-conjugating enzyme Ubc12 (Homo sapiens) + NEDD8-activating enzyme E1 regulatory …. inhibition, % at 25 µM. actives 0.58% (n = 360,000); in the data active = inhibition above about 36%
Tb MetRS inh: T. brucei MetRS inhibitors, primary screen, biochemical, luminescence; methionyl-tRNA synthetase (Trypanosoma brucei brucei); purified T. brucei MetRS, ATP depletion, Kinase-Glo luminescence; inhibition, % at 11.9 µM; actives 0.4% (n = 360,000); AID 624268, 2012;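 active = inhibition above a per-plate cutoff of the control wells' mean inhibition plus 3 SD, cut at about 5.5% in these data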;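 also: 0% = DMSO wells median and 100% = median of wells with control inhibitor compound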
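technique = Kinase-Glo luminescence, ATP depletion format | system = purified MetRS (methionyl-tRNA synthetase) enzyme from Trypanosoma brucei | timing = 15 min preincubation, 2 h reaction, all 25 °C | evaluation = percent inhibition versus plate control medians | dosing = single dose, 11.9 µM final nominal, 0.9% final DMSO | also added = substrates ATP, L-methionine and bulk Escherichia coli tRNA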
Rpn11 inh: Rpn11 (PSMD14) deubiquitinase inhibitors, primary screen, biochemical, fluorescence polarization, uHTS; human 26S proteasome, Ub4-pepOG fluorescence polarization; 20S core pre-blocked with epoxomicin; inhibition, % at 20 µM; AID 588493, 2011; 26S proteasome non-ATPase regulatory subunit 14 (Homo sapiens), O00487; actives 0.59% (n = 360,000);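 active = inhibition at 20 µM, scaled to each plate's controls, above about 33%, limit read from the data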
PREPL inh: PREPL enzyme inhibitors, primary screen, biochemical, fluorescence polarization | recombinant PREPL, fluorescence polarization activity-based probe | AID 2751, 2010 | Prolyl endopeptidase-like (Homo sapiens), Q4J6C6 | actives 0.68% (n = 320,000) | inhibition, % at 5.96 µM; in the data active = inhibition above about 43%;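 also: 0% = enzyme with DMSO and 100% = wells lacking enzyme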
Rpn11 inh conf: Rpn11 (PSMD14) deubiquitinase inhibitors, confirmation, biochemical, fluorescence polarization, single concentration; AID 602318, 2012; inhibition, % at 20 µM; actives 29% (n = 1,900); purified human 26S proteasome, Ub4-pepOG fluorescence polarization; proteasome pretreated with epoxomicin; shares compounds with Rpn11 inh
MMP-2 inh: MMP-2 enzyme inhibition, confirmation, counter-screen for RPN11 inhibitor project, biochemical, fluorescence, single concentration; shares compounds with Rpn11 inh; recombinant MMP-2, FRET peptide cleavage fluorescence; inhibition, % at 20 µM; actives 4% (n = 1,900);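 also: human MMP-2 activated beforehand with APMA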
Thrombin FP: bovine thrombin protease inhibition, confirmation, counter-screen for Rpn11 inhibitor project, biochemical, fluorescence polarization, single concentration; shares compounds with Rpn11 inh; bovine thrombin cleavage of Ub4-pepOG; inhibition, % at 20 µM; actives 13% (n = 1,900); AID 602333, 2012;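 active = mean inhibition at least 40% at 20 µM, or signal 3 deviations below plate average, so some actives read negative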;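 also: plate controls were thrombin with DMSO for no effect and buffer wells lacking thrombin for full effect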
* = called active by the depositor; . = no result shown. Rule as the data show it, unless noted: active = inhibition above about 40%; inactive = the rest.

SMILES	HNF4A DNA FP	CSN deneddyl inh	Neddylation inh	Tb MetRS inh	Rpn11 inh	PREPL inh	Rpn11 inh conf	MMP-2 inh	Thrombin FP
C(=C\c1nnc2c3ccccc3ncn12)/c1ccccc1	0	-12	-3	-2	5	0	.	.	.
COc1cc(/C=C2/C(=N)N3C(=NC2=O)SN=C3S(=O)(=O)C(C)C)ccc1OC(=O)c1ccco1	35	19	-91	0	47*	38	25	-15	13
COc1ccc(C2=CC(=O)C[C@H](CN3C(=O)c4ccccc4C3=O)N(C(=O)OC(C)(C)C)O2)cc1	0	6	-16	1	8	.	.	.	.
CN1CCN(C(c2ccc(Cl)cc2)c2cc(Cl)c3cccnc3c2O)CC1 (centres undefined)	0	2	14	0	46*	9	44*	28	-8
CCCN(C1CCS(=O)(=O)C1)S(=O)(=O)c1cc(OC)ccc1OC (centres undefined)	-4	-4	-25	0	2	10	.	.	.
S=c1[nH]nc(-c2cc(-c3ccccc3)n[nH]2)n1/N=C/c1cccc(Cl)c1	-22	70	90*	0	177*	3	157*	19	81*
COc1ccccc1CCC(=O)Nc1ccc2c(c1)c(=O)n(C)n2C	-2	2	.	0	-4	.	.	.	.
COc1ccc(CCN2C(=O)COc3ccccc3C2C(=O)Nc2ccc3c(c2)OCCO3)cc1OC (centres undefined)	1	-1	4	0	.	.	.	.	.
NS(=O)(=O)c1ccc(NS(=O)(=O)c2ccc(NC(=O)c3ccc(-c4ccccc4)cc3)cc2)cc1	-26	29	3	0	119*	-12	109*	32	101*
Cc1cc(C(=O)N2CCN(c3ncccc3C#N)CC2)no1	1	-1	29	0	1	0	.	.	.
Cn1cncc1C#Cc1ccc2cc(C3(O)CCCCC3)oc(=O)c2c1	3	36*	-223	0	47*	1	90*	6	31
Cn1c(N)c(C(=O)COC(=O)c2cc(C3CC3)nc3ccccc23)c(=O)n(Cc2ccccc2)c1=O	20	2	-36	0	41*	-14	29	-15	6
CC1(C(=O)NCc2ccccc2)CSCC(=O)N1Cc1cccs1 (centres undefined)	0	-3	-2	0	.	.	.	.	.
CCSC1=N/C(=C\c2ccc3c(c2)OCO3)C(=O)S1	-8	6	0	-1	42*	7	74*	-26	-53
CCCCc1ccc(-c2csc(/C(C#N)=C\c3ccc(C)o3)n2)cc1	45*	38*	-3	0	62*	0	12	-5	6
CCN1C(=O)[C@@H]2[C@@H]3CN(S(=O)(=O)c4ccc(C)cc4)[C@@H](c4ccccc4Cl)[C@@H]3C(=O)C[C@@H]2C1=O	0	2	6	0	6	.	.	.	.

Source: PubChem (several laboratories)
